RGS4 pot = RGS4 potentiation or activation; HEK293 M3R/inducible RGS4, carbachol calcium flux Fluo4; stronger effect = lower value; AID 463111; 310,000 tested, 0.92% active; B-score at 10 µM;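 active = B-score of the integrated calcium signal more than 4 SD below the library mean, with starting fluorescence not abnormally high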;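 note: negative B-score means reduced calcium response which marks RGS4 activation or potentiation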
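Also added: carbachol at ECmax as muscarinic agonist stimulus; Assay system: HEK293 cells with stable M3R and inducible RGS4; Timing: overnight RGS4 induction, 30 min dye load 37 °C, 20 min compound RT; Measured by: Fluo4-AM (2 µM) calcium-flux fluorescence, kinetic read.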
MrgX1 antag = antagonists of human MrgX1 receptor; MRGX1-HEK293 calcium flux, Fluo-4, BAM8-22 antagonism; stronger effect = lower value; 310,000 tested, 1.3% active; Q96LB2; B-score at 10 µM; AID 588676;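 active = calcium-response B-score plate-corrected more than 3 library SD below zero, starting fluorescence within 5 deviations, no agonist response on first addition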;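 note: peak minus trough fluorescence over baseline after final BAM8-22 challenge near maximal dose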
Target sequence (Q96LB2 whole entry, looked up): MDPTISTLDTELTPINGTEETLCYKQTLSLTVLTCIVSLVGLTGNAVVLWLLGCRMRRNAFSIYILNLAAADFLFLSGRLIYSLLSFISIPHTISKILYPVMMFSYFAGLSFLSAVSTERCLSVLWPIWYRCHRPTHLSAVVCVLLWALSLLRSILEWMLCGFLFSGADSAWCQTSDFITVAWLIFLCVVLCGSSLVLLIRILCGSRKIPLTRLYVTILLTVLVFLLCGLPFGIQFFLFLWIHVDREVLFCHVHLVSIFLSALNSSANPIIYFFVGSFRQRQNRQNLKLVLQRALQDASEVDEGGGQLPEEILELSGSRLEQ
RGS4 inh = human RGS4 inhibition; 310,000 tested, 0.45% active; HEK293 M3R/RGS4 inducible, Fluo-4 calcium flux; stronger effect = higher value; triggered by carbachol at its EC20; P49798; B-score at 10 µM;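 active = B-score, a plate-corrected calcium signal, over three deviations above library mean, with baseline fluorescence within five deviations of library mean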;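 note: RGS4 expression induced by doxycycline in cells with stable M3 receptor; B-score is computed from the integrated fluorescence ratio over baseline after carbachol; higher B-score means a larger calcium signal and so more RGS4 inhibition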
Target sequence (P49798 whole entry, looked up): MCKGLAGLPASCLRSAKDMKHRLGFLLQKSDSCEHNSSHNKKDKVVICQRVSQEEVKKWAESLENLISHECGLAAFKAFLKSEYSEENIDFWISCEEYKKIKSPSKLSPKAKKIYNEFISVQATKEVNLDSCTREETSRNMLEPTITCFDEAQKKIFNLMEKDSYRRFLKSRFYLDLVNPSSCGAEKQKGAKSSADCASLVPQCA
MrgX1 agonist = human MrgX1 receptor agonism, primary screen; Q96LB2; MrgX1-HEK293 cells, Fluo-4 calcium fluorescence, agonist mode; stronger effect = higher value; B-score at 10 µM; 310,000 tested, 0.44% active;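 active = calcium response B-score plate-corrected fluorescence ratio at least 3 library SD, with starting fluorescence B-score inside 5 SD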
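Test system: Stable human MrgX1 HEK293 cell line | Schedule: Overnight plating before 1 h dye loading | Read-out basis: Baseline-normalised fluorescence change ratio, B-scored | Detection: Kinetic calcium dye fluorescence, Fluo-4 NW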
MrgX1 allo act = allosterically activates human MrgX1 receptor signaling. B-score at 10 µM. MrgX1-HEK293, Fluo-4 calcium flux, FDSS; stronger effect = higher value. 310,000 tested, 0.63% active. AID 588675;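 active = plate-corrected calcium response at least 3 library SD above typical, normal starting fluorescence, not activating the receptor alone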;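 note: compound read alongside a low EC10 to EC30 dose of BAM8-22 agonist; peak minus trough fluorescence over baseline measured at the second addition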
Of the large screens only hits and unclear results are named; the others gave an inactive call. Hits are enriched below; roughly 3.5% of the tested compounds scored in any of these assays.

C[C@H](NC(=O)[C@@H]1Cc2ccccc2CN1)C(=O)NCC1CCCO1 (some centres not stated)	none
CCOc1ccccc1NCc1nnc(-c2ccccc2)o1	RGS4 pot -7.5
CCCN1C(=O)c2cc(C(=O)Nc3ccccc3OC)ccc2C1Nc1ccccc1OC (configuration not stated)	RGS4 pot -7.23
COc1ccc(C(=O)COC(=O)C(CCSC)NS(=O)(=O)c2ccc(Cl)cc2)cc1 (configuration not stated)	none
O=C(C[n+]1cc(-c2ccc(Cl)cc2)n2c1CCC2)N1c2ccccc2Sc2ccccc21	RGS4 pot -7.6
CC(=O)Nc1ccc(/C=C2\Sc3ccccc3C2=O)cc1	none
NC(=O)c1cc(NC(=O)CCCc2nc3ccccc3s2)cc(C(N)=O)c1	none
COc1cc(C(=O)NC(=S)Nc2ccc3c(c2)C(=O)N(C)C3=O)cc(OC)c1OC	none
CN1CCN(/N=C/c2ccc(N(c3ccccc3)c3ccccc3)cc2)CC1	RGS4 pot -7.8
Cc1nn(-c2ccccc2)c(N2CCCC2)c1/C=N/Nc1ccc(S(=O)(=O)Nc2ccccc2)cc1[N+](=O)[O-]	MrgX1 antag -5.1
CC(=O)c1cccc(NC(=O)CCc2nnc3ccc(NCc4ccc5c(c4)OCO5)nn23)c1	none
O=C(CCN1C(=O)[C@@H]2Cc3ccccc3CN2C1=O)N[C@@H](Cc1ccccc1)C(=O)O	none
COc1ccccc1-c1cnn2c(NC3CCCC3)cc(C)nc12	none
Cc1nc(N/N=C/c2ccc(O)cc2O)cc(N2CCOCC2)n1	RGS4 pot -7.64
Cn1c(=O)c(=O)n(C)c2cc(S(=O)(=O)N3CCC(Cc4ccccc4)CC3)ccc21	none
NC(=O)Cn1nc([N+](=O)[O-])nc1Oc1ccccc1C(=O)N1CCOCC1	MrgX1 antag -4.6
Cc1ccc(CNC(=O)c2oc3ccc(S(=O)(=O)N4CCC5(CC4)OCCO5)cc3c2C)cc1	RGS4 pot -8.4
CCCCCCCCC/C(=N\O)c1ccccn1	RGS4 pot -10
CC(C)Cn1c(=O)c(C(=O)Nc2ccncc2)c(O)c2ccccc21	RGS4 pot -8.9
COc1ccc(/C=C/C(=O)C2CC2)cc1COc1c(C)cccc1C	RGS4 pot -8.5
O=C1NN(c2ccc(F)cc2)C(=O)/C1=C/c1cccs1	MrgX1 agonist 30
COC(=O)C1=NN(C(=O)c2cccc(Br)c2)C(O)(c2ccc(Cl)cc2)C1 (configuration not stated)	MrgX1 agonist 36
CN1CCN(CCNC(=O)Nc2ccc(Cl)cc2)CC1	none
CCOC(=O)c1ccc(/C=C2/C=C(c3ccccc3)N(c3ccc(Cl)c(C(=O)O)c3)C2=O)cc1	MrgX1 agonist 40
CCOC(=O)C1CCCN(C(=O)c2ccc(C)c([N+](=O)[O-])c2)C1 (configuration not stated)	RGS4 pot -8.6
CCN(CC)CCCCN1c2ccccc2Sc2ccccc21	RGS4 pot -7.2
Cn1nc(-c2ccc(C(=O)NCCO)cc2)c2ccccc2c1=O	none
CC1Cc2ccccc2N1C(=O)CN1CCC(n2nnc3cc(C(F)(F)F)ccc32)CC1 (configuration not stated)	none
Nc1nnc(SCC(=O)NN2C(=O)NC3(CCCCC3)C2=O)s1	none
N=c1sccn1CC(=O)Nc1ccc([N+](=O)[O-])cc1Cl	none
COc1ccc(S(=O)(=O)/N=C2/NC(=O)/C(=C\c3ccco3)S2)cc1	none
Cc1nn(CC(=O)Nc2ccc(N3CCOCC3)cc2)c(C)c1Cl	none
COc1ccccc1N1CCN(S(=O)(=O)CCNC(=O)Cc2ccc(F)cc2)CC1	none
CC1CCN(CCCCOc2cccc(Br)c2)CC1	RGS4 pot -7
CCN(CC)c1ccc(/C=C2\C(=O)c3ccc(C(=O)O)cc3C2=O)cc1	none (no result: RGS4 pot, RGS4 inh)
O=C(Nc1ccccc1-c1nc2ccccc2[nH]1)c1sc2ccccc2c1Cl	none
CCOC(=O)NC(=O)CSc1nc(-c2ccc(C)c(C)c2)cn1-c1ccccc1	none
COC(=O)c1c(-c2cccc(C)c2)csc1NC(=O)C1CCCO1 (configuration not stated)	none
CCOC(=O)c1cc(N)cc([N+](=O)[O-])c1	none
CC(=O)Nc1ccccc1NC(=O)c1ccccc1-c1ccccc1	none
O=C(NCc1ccccn1)c1ccc(Cl)cc1Cl	none
CNC[C@@H](CC1CCCCC1)NC[C@H](CC(C)C)NCCc1cccc(C(F)(F)F)c1	RGS4 pot -7.3
O=C(O)c1cccc(CN2C(=O)S/C(=C/c3ccccc3[N+](=O)[O-])C2=O)c1	MrgX1 allo act 11
Cc1ccc(C(=O)N2N=C3c4ccccc4S(=O)(=O)N3[C@H]2N(C)C)cc1	none
COc1ccc(-c2c(-c3ccc(O)cc3O)n[nH]c2C)cc1OC	none
Cc1nn(-c2ccccc2)nc1CNC(=O)c1ncoc1-c1ccccc1	RGS4 pot -7.4
Cc1nn(CC(C)C)c2sc(C(=O)NC3CC(C)(C)NC(C)(C)C3)cc12	none
C=C1C(=O)C=C2CN(C(=O)c3ccccc3)[C@@](Cc3ccc(F)cc3)(C(=O)OC)[C@@H]12	RGS4 inh 15.4, MrgX1 agonist 46.5
Cc1c(Br)c([N+](=O)[O-])nn1CC(=O)N1CCc2ccccc2C1	none
CCOC(=O)C1=NN(C(=O)c2ccc(C)cc2)C(O)(c2ccc(Cl)cc2)C1 (configuration not stated)	RGS4 pot -9.3, MrgX1 agonist 54
CC(/C=N/NC(=O)Cc1cccn1C)=C\c1ccccc1	MrgX1 allo act 11.8
O=C(COC(=O)c1cc([N+](=O)[O-])ccc1N1CCOCC1)Nc1ccc(Cl)cc1	MrgX1 antag -8.3
O=C(Nc1ccc(Oc2ccc(NC(=O)C3CCCO3)cc2)cc1)C1CCCO1 (configuration not stated)	none
C/C(=N\NC(=O)Cn1nc(C)c([N+](=O)[O-])c1C)c1ccco1	MrgX1 antag -5.9
CCOC(=O)C1=NN(C(=O)c2cccc(Br)c2)C(O)(C(C)(C)C)C1 (configuration not stated)	MrgX1 agonist 96
Cc1onc(-c2ccccc2)c1C(=O)NNC(=S)NC(=O)/C=C/c1cccs1	MrgX1 agonist 58
COc1ccc(/C=C2\SC(=O)NC2=S)cc1OC	MrgX1 agonist 63
COc1cc(C=O)ccc1OCCSc1ccc(Cl)cc1	MrgX1 antag -5.4
O=[N+]([O-])c1ccccc1S(=O)(=O)Nc1cccc(-c2ccc3nncn3n2)c1	MrgX1 agonist 27
CCOC(=O)c1c(-c2ccc(OC)cc2)csc1/N=C/C1=C(O)CCCC1=O	none
